# Test results as given in ChEMBL document CHEMBL4513216, “Probing the Open Global Health Chemical Diversity Library for Multistage-Active Starting Points for Next-Generation Antimalarials” (ACS Infect Dis, 2020).
# Test: Toxicity liver stage against HepG2, at 10uM
# Format: cell-based
# Set-up: test concentration 10 uM, cell line HepG2-A16-CD81EGFP
# Details: human, HepG2-A16-CD81EGFP cells; read-out: INHIBITION
# In short: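 Uninfected HepG2-A16-CD81EGFP cells, 3 × 10^3 per well, 1536-well, plated on prespotted compound at 10 μM final, parasite-free screening media added to match infected plates; puromycin 10 μM positive, DMSO 0.5% negative; run in parallel with 48 h PbLuc assay at 37 °C, 5% CO2; viability by CellTiter-Glo luminescence, normalized to controls.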
row,Compound,cytotoxicity at 10 µM
1,COCC(=O)NC[C@H]1C[C@@H]2CCN1C[C@@H]2c1cc(-c2cccs2)nn1C,1.23%
2,CC(=O)N1CC[C@H]2CC(=O)N(Cc3ccc4c(c3)OCO4)CC[C@H]2C1,-3.91%
3,CCSc1nnc(CCNC(=O)OC(C)(C)C)o1,-25.9%
4,NC(=O)Cc1ccc(OCc2noc(C(=O)N3CCCC3)n2)cc1,-13.6%
5,COC(=O)NCCCn1ccnc1-c1ccccc1,-2.27%
6,Cn1c(C(F)(F)F)nn(CCNC(=O)c2nc3ccccc3s2)c1=O,1.79%
7,CN(C)CC1CSCCCN1S(=O)(=O)c1ccc(C(F)(F)F)cc1 (configuration not stated),-6.71%
8,CCN1CC[C@@]2(C(=O)N(C)C)CCN(C(=O)NC(C)C)CC[C@@H]12,-15.2%
9,c1cc(CN2CCC3(CC2)COC(COCC2CC2)C3)co1 (configuration not stated),-4.19%
10,Cc1occc1C(=O)N1CC[C@@H]2[C@@H](CO[C@H]2CNS(C)(=O)=O)C1,11.3%
11,Cn1ccnc1CN1CCC2(CC1)CC(Nc1ccccn1)CO2 (configuration not stated),-7.97%
12,COc1cc(C2SCC(=O)Nc3[nH]ncc32)cc(OC)c1OC (configuration not stated),8.49%
13,Cc1cc(O)c(OCC(=O)Nc2nccs2)cn1,4.07%
14,Cc1nccc([C@@H]2C[C@@H]3CCN(S(C)(=O)=O)C[C@H]3O2)n1,-11.3%
15,CC(=O)Nc1ccn(Cc2ccccc2)n1,2.04%
16,Cc1c(S(=O)(=O)NC2CC2)cc2c(C)cc(=O)n3c2c1CCC3,-1.95%
17,Cc1ccc2c(c1)c(C)cc(=O)n2CCCN,1.14%
18,Cc1nn(C)c(C)c1-c1nccnc1CC1CCNCC1,-2.38%
19,NC(=O)CN1CCCCC1c1ccc(-n2ccnc2)nc1 (configuration not stated),1.6%
20,COc1cccc(CC(=O)NC(C)c2nc3cccnc3n2C(C)C)c1 (configuration not stated),-22.6%
21,O=C(O)CN1CCOCC(Cc2ccc(Cl)cc2)C1 (configuration not stated),-25.7%
22,O=C1NCC2(CCCN(Cc3cccnc3)C2)Oc2ccccc21 (configuration not stated),-24.1%
23,CN1CCC2(Cc3ccccc3CN(C(=O)c3ccc(Cl)cc3)C2)C1 (configuration not stated),-3.12%

row,Compound,cytotoxicity at 10 µM
1,CN(CCN(C)S(=O)(=O)CC1CCOCC1)c1ccccc1,-9.65%
2,CCOCC(=O)Nc1cc(-n2nnnc2C2CC2)ccc1F,-4.28%
3,CC(C)N(C)S(=O)(=O)N1CCN(Cc2ccco2)CC1,-0.796%
4,COCc1c(Cl)cccc1NC(=O)CNC(=O)C(C)(C)C,-5.73%
5,CN1CCOC(CNCC(=O)NCCCc2ccccc2)C1 (configuration not stated),-3.23%
6,CC(NC(=O)Nc1cccnc1N1CCOCC1)c1ccncc1 (configuration not stated),5.28%
7,OC1(CN2CCCC(Cn3cncn3)C2)CCCCC1 (configuration not stated),2.96%
8,CCn1nc2c(cc1=O)CN(CCOc1ccc(C#N)cc1)CC2,-3.73%
9,CC(c1ncc(C(C)(C)C)o1)N1CCN(c2ccncc2)CC1 (configuration not stated),18.5%
10,COc1cc(C2(C(=O)N3CCN(CC(C)O)CC3)CC2)ccc1C (configuration not stated),-2.43%
11,O=C(CS(=O)(=O)c1ccccn1)NC1CCCc2ccccc21 (configuration not stated),-4.04%
12,CCCc1nc(C)c(C(=O)NS(=O)(=O)c2cccnc2)s1,-5.8%
13,NS(=O)(=O)c1ccc(CNC(=O)c2ccc(Cl)cc2F)cc1,-1.59%
14,O=C(Nc1ccnn1C1CCCC1)c1ccc(NC2CC2)nc1,4.75%
15,c1cncc(CN2CCC(NCCc3ccc4c(c3)OCO4)CC2)c1,-9.62%
16,CC(C(=O)Nc1ncccn1)N1CCc2[nH]nc(C(F)(F)F)c2C1 (configuration not stated),-0.583%
17,CC(O)CN1CCC(CN(C)Cc2ccc(C#N)cc2)CC1 (configuration not stated),0.788%
18,O=C(NC1CC1)c1ccccc1NCc1cn2cccnc2n1,5.38%
19,CCc1ccc(-c2nn3c(nc2=O)-c2ccccc2NC3C(=O)O)cc1 (configuration not stated),11.2%
20,COc1ccc(Cl)cc1NC(=O)N(C)CC(O)COCCOC(C)C (configuration not stated),11.3%
21,CC(=O)NC1CCCN(c2ccc(C#N)cc2C(F)(F)F)C1 (configuration not stated),7.44%
22,CN(Cc1nccn1CC(F)(F)F)C(=O)c1ccc(F)c(F)c1,-0.394%
23,CCc1cn[nH]c1C1CCN(C(=O)c2cc(C(C)=O)c(C)[nH]c2=O)CC1,-2.23%

row,Compound,cytotoxicity at 10 µM
1,CCC(=O)Nc1cccc(OCC(=O)N2C[C@H]3CC[C@H]2C3)c1,-2.18%
2,CCC(C(=O)N(C)C)N1CCC(c2nccn2Cc2cscn2)CC1 (configuration not stated),2.86%
3,Cc1ccc(C(C(=O)O)N(C)CCCN2CCOCC2)c(C)c1 (configuration not stated),0.129%
4,O=C(C1CNCCN1C(=O)CCOc1ccccc1)N1CCOCC1 (configuration not stated),0.311%
5,CC(C)n1cnnc1CN(C)C(=O)CCn1cnc2ccccc2c1=O,6.4%
6,CCn1cc(CN2CCN(Cc3cc(C)cc(C)c3)C(=O)C2)cc1C#N,1.72%
7,COCCN1CC2(CCC1=O)CCN(Cc1nnc(C)o1)CC2,-5.81%
8,CCn1c(C2CCCN(Cc3cc(C)cc(C)c3)C2)nn(C)c1=O (configuration not stated),-3.12%
9,CN(C)c1ccc(-c2ccnc3c2ccn3C)nn1,10.9%
10,CCc1cc(N2CCS(=O)(=O)CC2)n2nc(C)c(C)c2n1,-4.02%
11,CCOC(=O)CNC(=O)N1CCOC(Cc2ccc(OC)cc2)C1 (configuration not stated),-7.99%
12,O=C(NCC(F)(F)C(F)F)c1cccnc1,15.4%
13,COC(=O)CCCC(=O)N(C)CC1Cc2ccccc2CN1C (configuration not stated),-12.4%
14,O=C(c1coc2ccccc12)N1CCCC(O)(CO)CC1 (configuration not stated),6.41%
15,Nc1nnc(SCC(=O)NCC(O)c2ccccc2)s1 (configuration not stated),12%
16,Cc1cccc(C(C(=O)NC(C)(C)CN2CCOCC2)N(C)C)c1 (configuration not stated),-2.21%
17,OC1(CNc2ccc(-c3nc(C4CC4)no3)cn2)CCCCC1,7.72%
18,Cc1nnc(CN2CCC3(CCC(=O)N(C4CC4)C3)CC2)o1,-6.68%
19,CSc1cccc(CC(=O)N[C@@H]2CCNC[C@H]2O)c1,-1.72%
20,CC(Cc1ccc2c(c1)OCO2)c1cn(CCN2CCCC2)nn1 (configuration not stated),7.09%
21,O=S(=O)(NCCc1nc(-c2cccnc2)n[nH]1)NCc1ccccc1,7.02%
22,CCc1ncc(C(=O)N2CCCC(c3nccn3CCOC)C2)cn1 (configuration not stated),-0.262%
23,Cc1cc(C)nc(N2C[C@H]3OC(=O)N(CCc4cccc(Cl)c4)[C@H]3C2)n1,6.72%

row,Compound,cytotoxicity at 10 µM
1,COCCCC1CCCCN1Cc1cn2cc(C)ccc2n1 (configuration not stated),3.21%
2,Cc1ccc(CCNC(=O)Cn2nc(C)n(Cc3ccccc3)c2=O)s1,-3.66%
3,CCOCC(=O)N1C[C@@H](NC(C)=O)[C@H](c2ccc(OC)cc2)C1,-9.44%
4,CC(=O)N1CCC(Nc2cc(F)ccc2OCC2CCCO2)CC1 (configuration not stated),-14.3%
5,COc1ncccc1NC(=O)N(Cc1ccco1)C1CC1,5.25%
6,COc1ccc(Cl)cc1CC(=O)NS(=O)(=O)c1ccc(C(N)=O)cc1,-2.64%
7,COc1cc(CCC(=O)NC(C)(C)C)ccc1OCC(F)(F)F,-8.76%
8,NC(=O)NCC1CCCCN1C(=O)c1cccc(Cl)c1 (configuration not stated),-7.6%
9,CC(C)c1noc(CN2CCN(C(=O)c3cc(Cl)ccc3F)CC2)n1,-6.8%
10,Cc1ccc(NC2CCN(C(=O)c3ccco3)CC2)nn1,-14.3%
11,Cc1ccccc1CNC(=O)C1CCN(Cc2nccn2C)CC1,-17.9%
12,Cc1noc2ncc(C(=O)NCC3CCCO3)cc12 (configuration not stated),-10.2%
13,CC(Cn1ccnc1)NC(=O)NCCc1cccs1 (configuration not stated),-3.16%
14,Cc1nn(C)c(N(C)C)c1CNC1CCOc2c(Cl)cccc21 (configuration not stated),-5.36%
15,Cc1nc(-c2ccco2)ccc1C(=O)N1CCn2c(C)nnc2C1,-5.83%
16,O=C(CN1CCC(c2ccnn2CCO)CC1)NCC1CCCCC1,-0.463%
17,Cc1cc(CN2CCN(CC(O)c3cccc(F)c3)CC2)no1 (configuration not stated),-12.2%
18,CCc1c(C(=O)NC2CCS(=O)(=O)C2)cnn1-c1ccc(C)cc1 (configuration not stated),-5.94%
19,Cc1nc(C)n(CC2CCCN(CC(=O)NC3CCOCC3)C2)n1 (configuration not stated),-11.8%
20,COc1cccc(S(=O)(=O)CCN2CCn3c(C)nnc3C2)c1,-18.7%
21,Cc1nc(C)n(CC2CCCN2Cc2cn3ccccc3n2)n1 (configuration not stated),-3.05%
22,CN(CC(=O)Nc1ccc(Br)cn1)C(=O)C(C)(C)C,-11.9%
23,CSC(C)C(=O)N(C)CC(=O)Nc1ccc(Br)cn1 (configuration not stated),-7.18%

row,Compound,cytotoxicity at 10 µM
1,CC(C)c1nc(C2CCCN2CC(=O)Nc2cccnc2)no1 (configuration not stated),-10.1%
2,NC(=O)CC1CCN(C(=O)NCCc2ccc(Cl)s2)CC1,-8.03%
3,O=C(NCCC(=O)N1CCCCCCC1)c1ccoc1,-22.2%
4,CCN(CC)CC1CCN(Cc2ccn(C)c(=O)c2)CC1,-14.7%
5,Cc1nnc2n1CCN(CC(=O)Nc1cc(C(C)C)no1)C2,-6.93%
6,CNC(=O)NC(=O)CN(CC(C)O)c1ccccc1 (configuration not stated),10.9%
7,Cc1cc(NC(=O)NCc2ccccc2OC(F)F)n(C)n1,2.29%
8,O=C(NCCn1ccnc1)N1CCN(Cc2cccs2)CC1,-7.49%
9,COC(=O)N1CC2(CCNCC2)c2cc(Cl)ccc21,7.71%
10,Cc1ccc(C(=O)N2CCc3ccc(=O)n(CCN(C)C)c3CC2)o1,-2.16%
11,CN(C)CC(=O)N1CCc2sc(C(=O)NCC3CC3)cc21,1.68%
12,O=C(NC1CC1)N1CCc2ncnc(-c3ccncc3)c2CC1,-1.04%
13,Cc1noc(C(C)C)c1C(=O)NCCCN1CCNCC1,-24.7%
14,Cc1cc(C(=O)N2CCc3nc(C4CCCCN4)ncc3C2)cs1 (configuration not stated),-22.4%
15,CCCN1CCC2(CC1)COc1ccccc1S(=O)(=O)N(CC1CC1)C2,-3.43%
16,CCN(CC)CCN1CC[C@H]2OCC[C@@]2(C(=O)N2CCOCC2)C1,4.64%
17,COc1ccc(CN2CCC3(CC2)CCN(CCN(C)C)C3=O)cc1,-4.25%
18,Cc1cccc(CN2C[C@@H]3COC[C@]3(CNC(=O)c3cccn3C)C2)n1,-5.64%
19,Cc1nc(CN2CCC3(CCN(c4cnn(C)c4)C3=O)C2)cs1 (configuration not stated),4.15%
20,CC(C)n1c(=O)[nH]c2cn(-c3ccc(Br)cc3)c(=O)n21,0.843%
